What was measured:
[1] = biological target: C-C chemokine receptor type 2 (Homo sapiens) (UniProt P41597); assay: Antagonist activity at CCR2 in human THP1 cells assessed as inhibition of CCL2-induced chemotaxis after 2 hrs by microtiter format trans-well migration assay; type: functional, cell-based; conditions: THP-1
Method in brief: (§1)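 Microtiter trans-well migration assay in Gey's balanced salt solution with 1 mg/mL endotoxin-free BSA, no fetal calf serum. Migration ran 2 h at 37 °C. Compounds dissolved in DMSO and added to both top and bottom compartments, final DMSO 1%.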

[2] = biological target: C-C chemokine receptor type 2 (Homo sapiens) (UniProt P41597); assay: Antagonist activity at CCR2 in human THP1 cells assessed as inhibition of CCL2-induced chemotaxis at 100 nM after 2 hrs by microtiter format trans-well migration assay; type: functional, cell-based; conditions: THP-1; method in brief: as §1
[3] = biological target: C-C chemokine receptor type 2 (Homo sapiens) (UniProt P41597); assay: Antagonist activity at CCR2 in human THP1 cells assessed as inhibition of CCL2-induced chemotaxis at 1 nM after 2 hrs by microtiter format trans-well migration assay; type: functional, cell-based; conditions: THP-1; method in brief: as §1
[4] = biological target: C-C chemokine receptor type 2 (Homo sapiens) (UniProt P41597); assay: Antagonist activity at CCR2 in human THP1 cells assessed as inhibition of CCL2-induced chemotaxis at 0.1 nM after 2 hrs by microtiter format trans-well migration assay; type: functional, cell-based; conditions: THP-1; method in brief: as §1
[5] = biological target: C-C chemokine receptor type 2 (Homo sapiens) (UniProt P41597); assay: Antagonist activity at CCR2 in human THP1 cells assessed as inhibition of CCL2-induced chemotaxis at 1000 nM after 2 hrs by microtiter format trans-well migration assay; type: functional, cell-based; conditions: THP-1; method in brief: as §1
[6] = biological target: C-C chemokine receptor type 2 (Homo sapiens) (UniProt P41597); assay: Antagonist activity at CCR2 in human THP1 cells assessed as inhibition of CCL2-induced chemotaxis at 0.01 nM after 2 hrs by microtiter format trans-well migration assay; type: functional, cell-based; conditions: THP-1; method in brief: as §1
[7] = biological target: C-C chemokine receptor type 2 (Homo sapiens) (UniProt P41597); assay: Antagonist activity at CCR2 in human THP1 cells assessed as inhibition of CCL2-induced chemotaxis at 10 nM after 2 hrs by microtiter format trans-well migration assay; type: functional, cell-based; conditions: THP-1; method in brief: as §1
[8] = test system: Mus musculus; assay: Antiinflammatory activity in mouse assessed as inhibition of LPS-induced TNFalpha upregulation at 0.0065 mg, po measured 2 hrs after LPS challenge; type: functional
Method in brief: (§2)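 Murine sublethal endotoxemia: LPS given intraperitoneally, with serum TNF-α measured 2 h after the LPS injection as the end point. Compound was given subcutaneously or orally. Vehicle was 0.6% DMSO and 1% carboxymethylcellulose (final concentrations) in sterile water. Effect is reported as % relative to control.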

[9] = test system: Mus musculus; assay: Antiinflammatory activity in mouse assessed as inhibition of LPS-induced TNFalpha upregulation at 0.0216 ug, sc measured 2 hrs after LPS challenge; type: functional; method in brief: as §2
[10] = test system: Mus musculus; assay: Antiinflammatory activity in sc dosed mouse assessed as inhibition of LPS-induced TNFalpha upregulation measured 2 hrs after LPS challenge relative to control; type: functional
Method in brief: (§3)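 Murine sublethal LPS endotoxemia screen. LPS is injected intraperitoneally and serum TNF-α is measured 2 h later as the end point. Compound is given subcutaneously or orally in a vehicle of 0.6% DMSO plus 1% carboxymethylcellulose (final concentrations) in sterile water. Values are % relative to control.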

[11] = test system: Mus musculus; assay: Antiinflammatory activity in mouse assessed as inhibition of LPS-induced TNFalpha upregulation at 0.216 mg, sc measured 2 hrs after LPS challenge; type: functional; method in brief: as §2
[12] = test system: Mus musculus; assay: Antiinflammatory activity in mouse assessed as inhibition of LPS-induced TNFalpha upregulation at 0.00216 mg, sc measured 2 hrs after LPS challenge; type: functional; method in brief: as §2
[13] = test system: Mus musculus; assay: Antiinflammatory activity in mouse assessed as inhibition of LPS-induced TNFalpha upregulation at 624 pg, po measured 2 hrs after LPS challenge; type: functional; method in brief: as §3
[14] = test system: Mus musculus; assay: Antiinflammatory activity in mouse assessed as inhibition of LPS-induced TNFalpha upregulation at 0.216 mg, po measured 2 hrs after LPS challenge; type: functional; method in brief: as §2
[15] = test system: Mus musculus; assay: Antiinflammatory activity in mouse assessed as inhibition of LPS-induced TNFalpha upregulation at 0.000216 mg, po measured 2 hrs after LPS challenge; type: functional
Method in brief: (§4)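 Murine sublethal endotoxemia: LPS given intraperitoneally, serum TNF-α measured 2 h after LPS injection. Compound vehicle 0.6% DMSO plus 1% carboxymethylcellulose (final concentrations) in sterile water.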

[16] = test system: Mus musculus; assay: Antiinflammatory activity in po dosed mouse assessed as inhibition of LPS-induced TNFalpha upregulation measured 2 hrs after LPS challenge relative to control; type: functional; method in brief: as §3
[17] = Half life in Sprague-Dawley rat at 1 mg/kg, iv administered as single dose; type: ADME, organism-based; design: dose 1 mg/kg, route intravenous; conditions: in vivo
Method in brief: (§5)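 Male Sprague-Dawley rats, three per compound, receive a single intravenous dose in 5% DMSO in 0.9% saline. Food and water are given ad libitum. Plasma is taken at 5, 15, 30, 60, 120, 180, 240 and 480 min. Drug is measured by LC/MS/MS after extraction with 0.1% formic acid in acetonitrile. The curve is back-extrapolated to time zero assuming an initial volume of 0.26 L/kg.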

[18] = test system: Rattus norvegicus; assay: Plasma concentration in Sprague-Dawley rat at 3 mg/kg, po administered as single dose; type: ADME, organism-based; design: dose 3 mg/kg, route oral; conditions: in vivo
Method in brief: (§6)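 Male Sprague-Dawley rats, three per compound, receive a single oral dose by gavage in 1% carboxymethylcellulose in 0.9% saline, with food and water ad libitum. Plasma is sampled from 5 to 480 min and drug is quantified by positive-mode LC/MS/MS after acetonitrile/formic acid extraction. The lower limit of quantitation is about 2 ng/mL. Exposure is AUC(0→t) by the linear/log trapezoidal rule, and F is oral fractional bioavailability.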

[19] = test system: Rattus norvegicus; assay: AUC (0 to t) in Sprague-Dawley rat at 1 mg/kg, iv administered as single dose; type: ADME, organism-based, Plasma; design: dose 1 mg/kg, route intravenous; conditions: in vivo
Method in brief: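 Male Sprague-Dawley rats, three per compound per route, single dose. IV vehicle 5% DMSO in 0.9% saline; oral gavage vehicle 1% carboxymethylcellulose in 0.9% saline; fed ad libitum. Plasma taken 5–480 min post-dose, extracted with 0.1% formic acid in acetonitrile, quantified by LC/MS/MS (positive mode). AUC(0–t) by linear/log trapezoidal rule; IV curve back-extrapolated assuming initial volume 0.26 L/kg.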

[20] = test system: Mus musculus; assay: Antiinflammatory activity in mouse assessed as inhibition of LPS-induced TNFalpha upregulation at 0.0216 mg, po measured 2 hrs after LPS challenge; type: functional; method in brief: as §2
[21] = test system: Mus musculus; assay: Antiinflammatory activity in mouse assessed as inhibition of LPS-induced TNFalpha upregulation at 0.000864 mg, po measured 2 hrs after LPS challenge; type: functional; method in brief: as §2
[22] = test system: Mus musculus; assay: Antiinflammatory activity in mouse assessed as inhibition of LPS-induced TNFalpha upregulation at 0.00312 ug, po measured 2 hrs after LPS challenge; type: functional; method in brief: as §2
[23] = Fractional bioavailability in Sprague-Dawley rat at 3 mg/kg, po administered as single dose; type: ADME, organism-based; conditions: in vivo; method in brief: as §6
[24] = test system: Mus musculus; assay: Antiinflammatory activity in sc dosed mouse assessed as inhibition of LPS-induced TNFalpha upregulation measured 2 hrs after LPS challenge; type: functional
[25] = test system: Mus musculus; assay: Antiinflammatory activity in mouse assessed as inhibition of LPS-induced TNFalpha upregulation at 830 pg, sc measured 2 hrs after LPS challenge; type: functional; method in brief: as §3
[26] = test system: Mus musculus; assay: Antiinflammatory activity in mouse assessed as inhibition of LPS-induced TNFalpha upregulation at 0.078 ug, po measured 2 hrs after LPS challenge; type: functional; method in brief: as §2
[27] = test system: Mus musculus; assay: Antiinflammatory activity in mouse assessed as inhibition of LPS-induced TNFalpha upregulation at 0.000216 mg, sc measured 2 hrs after LPS challenge; type: functional; method in brief: as §4
[28] = Volume of distribution at steady state in Sprague-Dawley rat at 1 mg/kg, iv administered as single dose; type: ADME, organism-based; design: dose 1 mg/kg, route intravenous; conditions: in vivo, read-out: Vdss; method in brief: as §5
[29] = test system: Mus musculus; assay: Antiinflammatory activity in po dosed mouse assessed as inhibition of LPS-induced TNFalpha upregulation measured 2 hrs after LPS challenge; type: functional
[30] = test system: Mus musculus; assay: Antiinflammatory activity in mouse assessed as inhibition of LPS-induced TNFalpha upregulation at 0.0216 ug, po measured 2 hrs after LPS challenge; type: functional; method in brief: as §2
[31] = test system: Mus musculus; assay: Antiinflammatory activity in mouse assessed as inhibition of LPS-induced TNFalpha upregulation at 0.065 mg, po measured 2 hrs after LPS challenge; type: functional; method in brief: as §2
[32] = test system: Mus musculus; assay: Antiinflammatory activity in mouse assessed as inhibition of LPS-induced TNFalpha upregulation at 0.0216 mg, sc measured 2 hrs after LPS challenge; type: functional; method in brief: as §2

C-C chemokine receptor type 2 (Homo sapiens), sequence (P41597 whole entry, looked up): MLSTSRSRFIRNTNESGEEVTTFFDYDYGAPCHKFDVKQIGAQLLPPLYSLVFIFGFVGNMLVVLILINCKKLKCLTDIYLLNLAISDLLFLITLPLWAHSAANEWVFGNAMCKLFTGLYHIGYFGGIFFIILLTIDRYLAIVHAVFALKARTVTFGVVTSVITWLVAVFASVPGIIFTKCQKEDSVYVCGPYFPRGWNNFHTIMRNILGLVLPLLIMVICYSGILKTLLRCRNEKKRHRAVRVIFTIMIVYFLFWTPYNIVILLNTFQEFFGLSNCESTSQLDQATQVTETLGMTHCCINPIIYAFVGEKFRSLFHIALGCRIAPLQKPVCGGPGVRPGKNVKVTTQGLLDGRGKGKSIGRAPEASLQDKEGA

`CC(C)=CCC(C)(C)C(=O)N[C@H]1CCCCNC1=O` showed an ED50 [1] of 0.2 nM.

In the case of `CCCCCCCCCCCC(=O)N[C@H]1CCCCNC1=O`, the ED50 [1] was 15 nM.

Molecule `O=C(N[C@H]1CCCCNC1=O)C1=CCCCC1` has an ED50 [1] of 0.8 nM.

In the case of `O=C1NCCCC[C@H]1NC(=O)C12CC3CC(CC(C3)C1)C2`, the inhibition [2] was 101%, the inhibition [3] was 46% and the inhibition [4] was 14%. The inhibition [5] was 100%, the inhibition [6] was 26% and the inhibition [7] was 98%. It also gave an ED50 [1] of 0.44 nM.

Work on `CCCCCCCCCCC(C)C(=O)N[C@H]1CCCCNC1=O` (mixture of isomers; form 1) yielded an ED50 [1] of 3 nM.

For `C=CCC(C)(C)C(=O)N[C@H]1CCCCNC1=O`, the ED50 [1] was 1 nM.

Work on `CCCCCCCCCC(C)(C)CC(=O)N[C@H]1CCCCNC1=O` yielded an ED50 [1] of 4 nM.

For `O=C(N[C@H]1CCCCNC1=O)C1CCCCC1`, the ED50 [1] was 0.5 nM.

With `O=C1NCCCC[C@@H]1NC(=O)C12CC3CC(CC(C3)C1)C2` the “inhibition (INH)” value [8] was 71%, the “inhibition (INH)” value [9] was 29% and the “inhibition (INH)” value [10] was 90%. The “inhibition (INH)” value [11] was 89%, the inhibition [2] was 98% and the “inhibition (INH)” value [12] was 71%. The “inhibition (INH)” value [13] was 8%, the “inhibition (INH)” value [14] was 91% and the “inhibition (INH)” value [15] was 76%. The inhibition [3] was 99%, the “inhibition (INH)” value [16] was 90% and the half-life [17] was 16 min. For the same molecule, the Cp [18] was under 2 ng/mL, the AUC [19] was 477 ng·min/mL and the “inhibition (INH)” value [20] was 75%. The inhibition [4] was 11%, the “inhibition (INH)” value [21] was 78% and the “inhibition (INH)” value [22] was 30%. The bioavailability [23] was under 1%, the inhibition [5] was 100% and the ED50 [24] was 2 µg/kg. For the same molecule, the “inhibition (INH)” value [25] was -12%, the “inhibition (INH)” value [26] was 59% and the inhibition [7] was 100%. For the same molecule, the “inhibition (INH)” value [27] was 56%, the Vd [28] was 0.8 L/kg and the ED50 [29] was 0.5 µg/kg. The “inhibition (INH)” value [30] was 60%, the ED50 [1] was 0.09 nM and the “inhibition (INH)” value [31] was 83%. For the same molecule, the “inhibition (INH)” value [32] was 89%.

Molecule `CCCCCC1CCC(C(=O)N[C@H]2CCCCNC2=O)CC1` (stereo partly specified) has an ED50 [1] of 5 nM.

Reference: ChEMBL document CHEMBL1136923, “Highly potent, orally available anti-inflammatory broad-spectrum chemokine inhibitors” (J Med Chem, 2009)
